Measurements of several laboratories.
Protocols differ between the studies behind these lines.
CHRM1: Muscarinic acetylcholine receptor M1 (CHRM1, Homo sapiens, UniProt P11229)

Structure (SMILES) | target | assay | system | setting | measurement | value
CC(=O)[C@@]1(O)CC[C@H]2[C@@H]3C=C(Cl)C4=CC(=O)[C@@H]5C[C@@H]5[C@]4(C)[C@H]3CC[C@@]21C | Progesterone receptor (PGR, Homo sapiens, UniProt P06401) | enzyme activity | – | – | IC50 | 0.003 µM
CC[C@H](C)[C@H](NC(=O)[C@H](CCCNC(=N)N)NC(=O)[C@H](CCCCN)NC(=O)[C@@H]1CCCN1C(=O)[C@@H](N)CC(C)C)C(=O)N[C@@H](C)C(=O)O | N-terminal Xaa-Pro-Lys N-methyltransferase 1 (Homo sapiens, UniProt Q9BV86) | binding, ITC | – | pH 7.5 | Kd | 48 µM
CC(C)[C@@H]1NC(=O)[C@H](CO)NC(=O)[C@H](CO)NC(=O)[C@H](CO)N(C)C(=O)[C@H](CC(=O)O)NC(=O)[C@H](CO)NC(=O)[C@H](Cc2ccccc2)NC(=O)CSC[C@@H](C(=O)NCC(N)=O)NC(=O)[C@H](CC(N)=O)NC(=O)[C@H](CCCNC(=N)N)NC(=O)[C@H](C)NC(=O)[C@H](Cc2ccc(-c3ccccc3)cc2)NC(=O)[C@H](CC(N)=O)NC(=O)[C@@H]2CCCN2C1=O | E3 ubiquitin-protein ligase Mdm2 (MDM2, Homo sapiens, UniProt Q00987) | ligand displacement, TR-FRET | – | – | Ki | > 8.06 µM
CC(C)[C@H](N)C(=O)N1CCC[C@H]1B(O)O | Lysosomal Pro-X carboxypeptidase (PRCP, Homo sapiens, UniProt P42785) | enzyme activity, inhibitor | – | – | IC50 | 50.3 µM
N[C@@H](C[C@]1(C(=O)O)C[C@H]2OC[C@@H](O)[C@@H](O)[C@H]2O1)C(=O)O | Glutamate receptor ionotropic, kainate 3 (Rattus norvegicus, UniProt P42264, F446Y) | ligand displacement, radioligand | – | – | Ki | 0.547 µM
O=P(O)(O)C(CCCc1cccc(Oc2ccccc2)c1)S(=O)(=O)O (stereo not shown) | 4,4'-diapophytoene synthase (Staphylococcus aureus, UniProt A9JQL9) | enzyme activity, inhibitor | – | – | Ki | 0.02 µM
CC(C)C[C@H]1C(=O)N2CCC[C@H]2[C@]2(O)O[C@](NC(=O)[C@@H]3C=C4c5cccc6[nH]cc(c56)C[C@H]4N(C)C3)(C(C)C)C(=O)N12 | Solute carrier organic anion transporter family member 1B1 (SLCO1B1, Homo sapiens, UniProt Q9Y6L6) | transporter uptake, inhibitor, fluorescence | CHO | 30 min, pH 7.4 | IC50 | 0.8 µM
CCCCN1CCC(COC(=O)c2cc(Cl)c(N)c3c2OCCO3)CC1 | 5-hydroxytryptamine receptor 4 (HTR4, Homo sapiens, UniProt Q13639) | ligand displacement, radioligand | – | – | Ki | 0.0001 µM
C[N+]1(C)CCC(OC(=O)C(c2ccccc2)c2ccccc2)CC1 | CHRM1 | ligand displacement, radioligand | – | – | IC50 | 0.00467 µM
CSCC[C@H](NC(=O)[C@@H](NC(=O)[C@@H](N)Cc1ccc(O)cc1)C(C)C)C(=O)NCC(=O)N[C@@H](Cc1c[nH]cn1)C(=O)O | Melanocortin receptor 3 (Mus musculus, UniProt P33033) | reporter gene, agonist | – | – | EC50 | > 100 µM
CC(C)C[C@H](NC(=O)[C@H](Cc1ccccc1)NC(=O)c1cnccn1)B(O)O | Chymase (CMA1, Homo sapiens, UniProt P23946) | enzyme activity, inhibitor | – | – | IC50 | 4.7 µM
Cc1cc(N2CCNCC2)nc2ccccc12 | CHRM1 | ligand displacement, radioligand | – | cell membranes | Ki | > 31.6 µM
N#Cc1c(N)nc(SCC(N)=O)c(C#N)c1-c1ccc(OCC2CC2)cc1 | Adenosine receptor A2b (ADORA2B, Homo sapiens, UniProt P29275) | ligand displacement in cells, radioligand | – | – | IC50 | 0.785 µM
N[C@@H](CCP(=O)(O)O)C(=O)O | Metabotropic glutamate receptor 8 (Grm8, Rattus norvegicus, UniProt P70579) | calcium signal, agonist | – | – | EC50 | 0.0589 µM
COc1cc([C@@H]2c3cc4c(cc3[C@@H](O[C@@H]3O[C@@H]5CO[C@@H](C)O[C@H]5[C@H](O)[C@H]3O)[C@H]3COC(=O)[C@H]23)OCO4)cc(OC)c1O | Organic cation/carnitine transporter 2 (SLC22A5, Homo sapiens, UniProt O76082) | transporter uptake, inhibitor, radiometric | – | – | IC50 | 55 µM
COc1cc(C(=O)N2CC[C@@H](O)[C@@H](N)C2)cc2nc(-c3cc4ccccc4n3CC3CC3)n(C)c12 | CHRM1 | calcium signal, antagonist, fluorescence | – | – | IC50 | 12.6 µM
